From ChEMBL document CHEMBL1123586, “3-[(2-ethoxyphenoxy)methyl]piperidine derivatives. Synthesis and antidepressant activity” (J Med Chem, 1987)

Key:
Mus musculus [1] = test: Compound dose that causes lethality (acute toxicity) was determined by administering perorally in mice.; assay type: organism-based; conditions: in vivo, po
Sus scrofa [2] = species: Sus scrofa; test: Tested for in vitro reuptake inhibition of [3H]-5-hydroxy tryptamine in pig frontal synaptosomes.; assay type: functional; conditions: Brain
In short: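 Synaptosomes from frontal cortex of slaughterhouse pig brain take up [3H]-5-HT (4 nM) with the compound present. Nonspecific uptake is defined with chlorimipramine and also by incubating at 0–4 °C without drug. IC50 for specific uptake by log-probit analysis, four concentrations, each in triplicate.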

Mus musculus [3] = test: Amphetamine antagonistic activity on peroral administration in mice.;value ranges from (5.1-5.9); assay type: functional
Mus musculus [4] = test: Antidepressant activity was assessed from the ability to antagonize reserpine-induced palpebral ptosis on peroral administration in mice.;Value ranges from (0.9-3.1).; assay type: functional
Sus scrofa [5] = species: Sus scrofa; test: Tested for in vitro reuptake inhibition of [3H]norepinephrine in pig occipital synaptosomes.; assay type: functional; conditions: Brain
In short: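 [3H]NE (15 nM) uptake into occipital cortex synaptosomes from slaughterhouse pig brain, measured with the compound present. Nonspecific transport is defined with desipramine and also by incubation at 0–4 °C without drug. IC50 for specific uptake from log-probit analysis, four concentrations, each in triplicate.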

Mus musculus [6] = test: Pentylenetetrazole antagonistic activity on peroral administration in mice; inactive at this dose.; assay type: functional
Sus scrofa [7] = species: Sus scrofa; test: Tested for in vitro reuptake inhibition of [3H]dopamine in pig striatal synaptosomes.; assay type: functional; conditions: Brain
In short: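 Pig corpus striatum synaptosomes (slaughterhouse brains) take up [3H]DA (2 nM) with the compound present. Nonspecific transport is defined with benztropine and also by incubation at 0–4 °C without drug. IC50 for specific uptake by log-probit analysis over four concentrations, each in triplicate.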

Mus musculus [8] = test: Antidepressant activity was assessed from the ability to antagonize reserpine-induced hypothermia on peroral administration in mice;value ranges from (13.5-19.1); assay type: functional
Mus musculus [9] = test: Amphetamine antagonistic activity on peroral administration in mice; inactive at this dose.; assay type: functional
Mus musculus [10] = test: Pentylenetetrazole antagonistic activity on peroral administration in mice; inactive at this dose..; assay type: functional
Mus musculus [11] = test: Antidepressant activity was assessed from the ability to antagonize reserpine-induced hypothermia on peroral administration in mice;inactive at this dose..; assay type: functional
Mus musculus [12] = test: Antidepressant activity was assessed from the ability to antagonize reserpine-induced palpebral ptosis on peroral administration in; inactive at this dose.; assay type: functional
Mus musculus [13] = test: Antidepressant activity was assessed from the ability to antagonize reserpine-induced palpebral ptosis on peroral administration in mice;value ranges from (2.7-5.4.); assay type: functional
Mus musculus [14] = test: Amphetamine antagonistic activity on peroral administration in mice; value ranges from (7.4-19.7.); assay type: functional
Mus musculus [15] = test: Antidepressant activity was assessed from the ability to antagonize reserpine-induced hypothermia on peroral administration in mice;value ranges from (11.1-31.); assay type: functional
Mus musculus [16] = test: Pentylenetetrazole antagonistic activity on peroral administration in mice; Value ranges from (24.5-41.4); assay type: functional
Mus musculus [17] = test: Amphetamine antagonistic activity on peroral administration in mice; Value ranges from (29.4-65.9); assay type: functional
Mus musculus [18] = test: Antidepressant activity was assessed from the ability to antagonize reserpine-induced palpebral ptosis on peroral administration in mice; Value ranges from (1.3-3.4).; assay type: functional

In the case of `CCOc1ccccc1OCC1(O)CCCNC1` (stereo not given), the LD (Mus musculus [1]) is reported as 150 mg/kg, the IC50 (Sus scrofa [2]) is reported as 65 µM and the ED (Mus musculus [3]) is reported as 5.5 mg/kg. The ED (Mus musculus [4]) was 1.5 mg/kg, the IC50 (Sus scrofa [5]) was 0.66 µM and the ED (Mus musculus [6]) was > 50 mg/kg. The IC50 (Sus scrofa [7]) was 20 µM and the ED (Mus musculus [8]) was 15.2 mg/kg.

For `CCOc1ccccc1OCC1(OC)CCCNC1` (stereo not given), the LD (Mus musculus [1]) was 200 mg/kg, the ED (Mus musculus [9]) was > 50 mg/kg and the ED (Mus musculus [10]) was > 50 mg/kg. The IC50 (Sus scrofa [2]) was 110 µM, the ED (Mus musculus [11]) was > 25 mg/kg and the IC50 (Sus scrofa [5]) was 1.3 µM. For the same compound, the ED (Mus musculus [12]) was > 25 mg/kg and the IC50 (Sus scrofa [7]) was 68 µM.

`CCOc1ccccc1OCC1CCCNC1` (stereo not given) was tested, and the LD (Mus musculus [1]) was 300 mg/kg, the IC50 (Sus scrofa [2]) was 95 µM and the ED (Mus musculus [13]) was 3.7 mg/kg. The ED (Mus musculus [14]) was 9.4 mg/kg, the IC50 (Sus scrofa [5]) was 0.97 µM and the ED (Mus musculus [6]) was > 50 mg/kg. It also gave an IC50 (Sus scrofa [7]) of 62 µM and an ED (Mus musculus [15]) of 17 mg/kg.

For `CNCCCN1c2ccccc2CCc2ccccc21` [DESIPRAMINE], the LD (Mus musculus [1]) was 300 mg/kg, the IC50 (Sus scrofa [2]) was 0.42 µM and the IC50 (Sus scrofa [5]) was 0.0032 µM. For the same compound, the ED (Mus musculus [16]) was 33.1 mg/kg, the ED (Mus musculus [17]) was 40.3 mg/kg and the IC50 (Sus scrofa [7]) was 6.1 µM. It also gave an ED (Mus musculus [18]) of 1.8 mg/kg.

`CCOc1ccccc1OCC1CNCCO1` (stereo not given) [VILOXAZINE] gave an LD (Mus musculus [1]) of 600 mg/kg, an IC50 (Sus scrofa [2]) of 20 µM and an IC50 (Sus scrofa [5]) of 0.22 µM. It also gave an IC50 (Sus scrofa [7]) of 38 µM.
